From ChEMBL document CHEMBL1134844 (J Med Chem, 2001)

Tests used:
[1] = target: 5-hydroxytryptamine receptor 1B (Homo sapiens, UniProt P28222); assay: Binding affinity in CHO-K1 cells transfected with human recombinant 5-hydroxytryptamine 1B receptor; assay type: cell-based
[2] = target: 5-hydroxytryptamine receptor 1D (Homo sapiens, UniProt P28221); assay: Binding affinity in CHO-K1 cells transfected with human 5-hydroxytryptamine 1D receptor; assay type: cell-based
Procedure, shortened: (§1)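 Competition binding on CHO-K1 cells stably transfected with human recombinant 5HT1D, 5HT1F or 5HT1A receptors; reported as pIC50, means of duplicates.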

Oryctolagus cuniculus [3] = species on record: Oryctolagus cuniculus; assay: (§2) Relative binding affinity in rabbit saphenous vein functional assay compared to 5-HT; conditions: read-out: pA2 (converted)
Oryctolagus cuniculus [4] = species on record: Oryctolagus cuniculus; assay: as §2
[5] = target: T1, 5-hydroxytryptamine receptor 1A (Homo sapiens, UniProt P08908); assay: binding affinity towards human recombinant 5-hydroxytryptamine 1A receptor; procedure, shortened: as §1
T1 sequence (P08908 whole entry): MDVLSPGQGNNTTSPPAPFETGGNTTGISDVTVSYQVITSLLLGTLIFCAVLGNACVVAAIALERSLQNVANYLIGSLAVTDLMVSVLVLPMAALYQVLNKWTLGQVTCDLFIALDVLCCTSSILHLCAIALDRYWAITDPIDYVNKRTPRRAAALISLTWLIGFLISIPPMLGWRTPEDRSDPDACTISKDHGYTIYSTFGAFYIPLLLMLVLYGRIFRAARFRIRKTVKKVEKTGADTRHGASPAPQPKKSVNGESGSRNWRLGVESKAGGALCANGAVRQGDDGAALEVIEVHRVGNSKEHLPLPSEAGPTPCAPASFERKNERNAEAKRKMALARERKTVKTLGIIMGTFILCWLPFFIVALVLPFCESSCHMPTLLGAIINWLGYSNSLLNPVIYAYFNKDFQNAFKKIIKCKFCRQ

[6] = Oral bioavailability in rat; assay type: ADME, organism-based; conditions: in vivo
[7] = Plasma clearance in rat; assay type: ADME, organism-based
[8] = Oral bioavailability in human; assay type: ADME, organism-based; conditions: in vivo
[9] = Beta phase half life was determined in rat; assay type: ADME, organism-based; conditions: in vivo
[10] = Volume distribution in rat; assay type: ADME, organism-based; conditions: in vivo
[11] = target: T2, 5-hydroxytryptamine receptor 1F (Homo sapiens, UniProt P30939); assay: Binding affinity towards human recombinant 5-hydroxytryptamine 1F receptor; procedure, shortened: as §1
T2 sequence (P30939 whole entry): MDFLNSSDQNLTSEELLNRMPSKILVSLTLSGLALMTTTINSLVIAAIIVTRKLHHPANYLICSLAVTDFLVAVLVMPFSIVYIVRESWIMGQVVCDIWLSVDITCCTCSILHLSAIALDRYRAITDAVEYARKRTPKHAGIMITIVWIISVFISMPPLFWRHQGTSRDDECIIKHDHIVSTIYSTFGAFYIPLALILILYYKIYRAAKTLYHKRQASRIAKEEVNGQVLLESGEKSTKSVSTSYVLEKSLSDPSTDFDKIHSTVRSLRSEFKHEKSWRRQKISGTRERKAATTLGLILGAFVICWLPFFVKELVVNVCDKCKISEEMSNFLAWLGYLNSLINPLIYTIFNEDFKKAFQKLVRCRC

Cavia porcellus [12] = species on record: Cavia porcellus; assay: Ability to inhibit [125I]- albumin extravasation into dura following electrical stimulation of trigeminal ganglion; assay type: functional
Procedure, shortened: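 Anesthetized guinea pigs (pentobarbitone 50 mg/kg ip, 37 °C, ventilated) got a single iv jugular bolus (0.01, 0.03 or 0.1 µg/kg; vehicle 0.9% saline). 5 min later 50 µCi/kg [125I]BSA iv; after another 5 min, unilateral trigeminal ganglion stimulation for 5 min (5 pulses/s, 5 ms, 1.2 mA). Dural cpm/mg wet weight was expressed as stimulated/unstimulated ratio, mean ± SEM.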

Oryctolagus cuniculus [13] = species on record: Oryctolagus cuniculus; conditions: Saphenous vein
Cavia porcellus [14] = species on record: Cavia porcellus; assay: Ability to inhibit [125I]- albumin extravasation into dura following electrical stimulation of trigeminal ganglion of Guinea pig; assay type: functional
Procedure, shortened: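 Pentobarbitone-anaesthetised (50 mg/kg ip), ventilated guinea pigs kept at 37 °C; single jugular iv bolus of 0.01, 0.03 or 0.1 µg/kg or saline vehicle. 5 min later, [125I]BSA 50 µCi/kg iv. After another 5 min, one trigeminal ganglion was stimulated for 5 min (5 pulses/s, 5 ms, 1.2 mA). Dura gamma-counted as cpm/mg wet weight; stimulated/unstimulated ratio, mean ± SEM; vehicle controls run daily.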

Oryctolagus cuniculus [15] = species on record: Oryctolagus cuniculus; assay: Binding affinity towards rabbit saphenous vein value in parenthesis represents intrinsic activity for RbSv;(1 for 5-HT); assay type: functional

5-hydroxytryptamine receptor 1D, sequence (P28221 whole entry): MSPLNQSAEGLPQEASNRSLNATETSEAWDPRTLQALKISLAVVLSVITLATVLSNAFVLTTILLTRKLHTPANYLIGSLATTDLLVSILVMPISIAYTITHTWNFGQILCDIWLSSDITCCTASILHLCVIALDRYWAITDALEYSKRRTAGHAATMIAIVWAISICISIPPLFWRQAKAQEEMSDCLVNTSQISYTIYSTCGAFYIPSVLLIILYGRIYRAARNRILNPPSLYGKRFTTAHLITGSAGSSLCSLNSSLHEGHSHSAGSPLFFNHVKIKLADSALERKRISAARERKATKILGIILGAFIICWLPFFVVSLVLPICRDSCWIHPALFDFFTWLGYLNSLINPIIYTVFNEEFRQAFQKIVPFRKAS
5-hydroxytryptamine receptor 1B, sequence (P28222 whole entry): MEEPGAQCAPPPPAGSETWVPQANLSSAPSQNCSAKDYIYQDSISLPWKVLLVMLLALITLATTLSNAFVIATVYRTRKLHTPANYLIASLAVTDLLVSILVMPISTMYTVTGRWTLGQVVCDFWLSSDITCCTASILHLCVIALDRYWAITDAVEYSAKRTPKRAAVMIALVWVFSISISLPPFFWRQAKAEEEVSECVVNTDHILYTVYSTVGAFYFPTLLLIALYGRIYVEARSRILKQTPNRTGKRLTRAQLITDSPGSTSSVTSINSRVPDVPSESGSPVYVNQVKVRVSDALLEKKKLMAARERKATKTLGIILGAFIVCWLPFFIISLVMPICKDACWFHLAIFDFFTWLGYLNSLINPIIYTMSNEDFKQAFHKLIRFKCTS

Row | IC50 [1] [nM] | IC50 [2] [nM] | SMILES | Kb (Oryctolagus cuniculus [3]) [nM] | pA50 (Oryctolagus cuniculus [4]) | further results
1 | 316 | 141 | CN(C)[C@H]1C[C@H](c2c[nH]c3ccc(C(=O)NCc4ccccc4)cc32)C1 | 1260 |  | 
2 | 3800 | 3090 | CN(C)[C@H]1C[C@H](c2c[nH]c3ccc(CN4C(=O)NC(C)(C)C4=O)cc32)C1 | 589 |  | 
3 | 162 | 100 | CN(C)[C@H]1C[C@H](c2c[nH]c3ccc(CC4COC(=O)N4)cc32)C1 (stereo in doubt; 35) [listing 1 of 2 here] |  |  | 
4 | 97.7 | 57.5 | CN1C(=O)OCC1Cc1ccc2[nH]cc([C@H]3C[C@H](N(C)C)C3)c2c1 (stereo in doubt; 34) [listing 1 of 2 here] |  |  | 
5 | 1200 | 1480 | CN(C)[C@H]1C[C@H](c2c[nH]c3ccc(CCN4C(=O)NC(C)(C)C4=O)cc32)C1 | 891 |  | 
6 | 204 | 100 | CN1C(=O)OCC1Cc1ccc2[nH]cc([C@H]3C[C@H](N(C)C)C3)c2c1 (stereo in doubt; 30) [listing 1 of 2 here] |  |  | 
7 | 112 | 15.8 | CN(C)[C@H]1C[C@H](c2c[nH]c3ccc(CC4COC(=O)N4)cc32)C1 (stereo in doubt; 1) [listing 1 of 2 here] |  |  | IC50 [5]: 3550 nM; bioavailability [6]: 35%; clearance [7]: 40 mL/min/kg; bioavailability [8]: 41%; half-life [9]: 1.4 h; Vd [10]: 2.6 L/kg; IC50 [11]: 363 nM; ED50 (Cavia porcellus [12]): ~0.01 µg/kg
8 | 562 | 170 | CN(C)[C@H]1C[C@H](c2c[nH]c3ccc(CC4COC(=O)N4)cc32)C1 (stereo in doubt; 31) [listing 2 of 2 here] |  |  | 
9 | 263 | 339 | CN(C)[C@H]1C[C@H](c2c[nH]c3ccc(CC(=O)NCc4ccccc4)cc32)C1 | 3890 |  | 
10 | 1120 | 501 | CC1(C)NC(=O)N(CCc2ccc3[nH]cc([C@H]4C[C@H](N)C4)c3c2)C1=O | 2690 |  | 
11 | 6310 | 2450 | CN(C)[C@H]1C[C@H](c2c[nH]c3ccc(CN4C(=O)CNC4=O)cc32)C1 | 9330 |  | 
12 | 204 | 195 | CN(C)[C@H]1C[C@H](c2c[nH]c3ccc(CCN4C(=O)c5ccccc5C4=O)cc32)C1 | 170 |  | 
13 | 141 | 28.8 | CN(C)[C@H]1C[C@H](Cc2c[nH]c3ccc(C[C@H]4COC(=O)N4)cc23)C1 | 1860 |  | 

More lines, now with the values behind:

Row | SMILES | IC50 [1] [nM] | IC50 [2] [nM] | Kb (Oryctolagus cuniculus [3]) [nM] | pA50 (Oryctolagus cuniculus [4]) | further results
14 | Cc1noc(-c2ccc3[nH]cc([C@H]4C[C@H](N(C)C)C4)c3c2)n1 | 832 | 562 | 955 |  | 
15 | Cc1noc(Cc2ccc3[nH]cc([C@H]4C[C@H](N(C)C)C4)c3c2)n1 | 1510 | 933 | 7590 |  | 
16 | N[C@H]1C[C@H](c2c[nH]c3ccc(CC4COC(=O)N4)cc32)C1 (stereo in doubt; 23) [listing 1 of 2 here] |  |  |  | 6.42 | 
17 | CN(C)[C@H]1C[C@H](c2c[nH]c3ccc(CC4COC(=O)N4)cc32)C1 (stereo in doubt; 31) [listing 1 of 2 here] |  |  |  | 4.95 | 
18 | N[C@H]1C[C@H](c2c[nH]c3ccc(CC4COC(=O)N4)cc32)C1 (stereo in doubt; 23) [listing 2 of 2 here] | 18.2 | 3.63 |  |  | 
19 | CN(C)[C@H]1C[C@H](c2c[nH]c3ccc(C(N)=O)cc32)C1 | 44.7 | 14.8 |  | 6.25 | 
20 | N[C@H]1C[C@H](c2c[nH]c3ccc(Oc4ccccc4)cc32)C1 | 9.55 | 14.5 |  | < 6.5 | 
21 | CN(C)[C@H]1C[C@H](c2c[nH]c3ccc(Oc4ccccc4)cc32)C1 | 97.7 | 64.6 | 240 |  | 
22 | CN1C(=O)OCC1Cc1ccc2[nH]cc([C@H]3C[C@H](N(C)C)C3)c2c1 (stereo in doubt; 34) [listing 2 of 2 here] |  |  |  | 4.85 | 
23 | CN(C)[C@H]1C[C@H](c2c[nH]c3ccc(CCN4C(=O)CNC4=O)cc32)C1 |  |  | 1910 |  | 
24 | CN(C)[C@H]1C[C@H](c2c[nH]c3ccc(CC(N)=O)cc32)C1 | 1350 | 724 | 16600 |  | 
25 | CN1C(=O)OCC1Cc1ccc2[nH]cc([C@H]3C[C@H](N(C)C)C3)c2c1 (stereo in doubt; 30) [listing 2 of 2 here] |  |  |  | 5.21 | 
26 | CN(C)[C@H]1C[C@H](c2c[nH]c3ccc(CC4COC(=O)N4)cc32)C1 (stereo in doubt; 35) [listing 2 of 2 here] |  |  |  | 5.15 | 
27 | N[C@H]1C[C@H](c2c[nH]c3ccc(CC4COC(=O)N4)cc32)C1 (stereo in doubt; 24) |  |  |  | 5.8 | 
28 | CNS(=O)(=O)Cc1ccc2[nH]cc(CCN(C)C)c2c1 |  |  |  |  | pA50 (Oryctolagus cuniculus [13]): 6.6; bioavailability [8]: 14%; ED50 (Cavia porcellus [14]): 10 µg/kg
29 | CN(C)CCc1c[nH]c2ccc(C[C@H]3COC(=O)N3)cc12 [ZOLMITRIPTAN] | 6.17 | 2.82 |  | 6.8 | bioavailability [8]: 40%; ED50 (Cavia porcellus [14]): ~12 µg/kg
30 | CNS(=O)(=O)Cc1ccc2[nH]cc(C[C@H]3CCCN3C)c2c1 | 14.5 | 7.24 |  |  | ED50 (Cavia porcellus [14]): 0.1 µg/kg; pA50 (Oryctolagus cuniculus [15]): 6.33
31 | CNS(=O)(=O)Cc1ccc2[nH]cc([C@H]3C[C@H](N(C)C)C3)c2c1 | 275 | 191 |  | 5.25 | 
32 | Cc1nc(Cc2ccc3[nH]cc([C@H]4C[C@H](N(C)C)C4)c3c2)n[nH]1 | 3890 | 2040 | 6610 |  | 
33 | CN[C@H]1C[C@H](c2c[nH]c3ccc(CC4COC(=O)N4)cc32)C1 (stereo partly specified) | 32.4 | 7.08 |  | 6.18 | 
34 | CN(C)[C@H]1C[C@H](c2c[nH]c3ccc(CC4COC(=O)N4)cc32)C1 (stereo in doubt; 1) [listing 2 of 2 here] |  |  |  | 5.72 | 
